# Experimental data of several laboratories.
# Each line is one published result; the experiments were not run side by side.
# Target: Mitogen-activated protein kinase kinase kinase kinase 2 (MAP4K2, Homo sapiens, UniProt Q12851)
# Sequence (Q12851 1-820, as in one of the studies): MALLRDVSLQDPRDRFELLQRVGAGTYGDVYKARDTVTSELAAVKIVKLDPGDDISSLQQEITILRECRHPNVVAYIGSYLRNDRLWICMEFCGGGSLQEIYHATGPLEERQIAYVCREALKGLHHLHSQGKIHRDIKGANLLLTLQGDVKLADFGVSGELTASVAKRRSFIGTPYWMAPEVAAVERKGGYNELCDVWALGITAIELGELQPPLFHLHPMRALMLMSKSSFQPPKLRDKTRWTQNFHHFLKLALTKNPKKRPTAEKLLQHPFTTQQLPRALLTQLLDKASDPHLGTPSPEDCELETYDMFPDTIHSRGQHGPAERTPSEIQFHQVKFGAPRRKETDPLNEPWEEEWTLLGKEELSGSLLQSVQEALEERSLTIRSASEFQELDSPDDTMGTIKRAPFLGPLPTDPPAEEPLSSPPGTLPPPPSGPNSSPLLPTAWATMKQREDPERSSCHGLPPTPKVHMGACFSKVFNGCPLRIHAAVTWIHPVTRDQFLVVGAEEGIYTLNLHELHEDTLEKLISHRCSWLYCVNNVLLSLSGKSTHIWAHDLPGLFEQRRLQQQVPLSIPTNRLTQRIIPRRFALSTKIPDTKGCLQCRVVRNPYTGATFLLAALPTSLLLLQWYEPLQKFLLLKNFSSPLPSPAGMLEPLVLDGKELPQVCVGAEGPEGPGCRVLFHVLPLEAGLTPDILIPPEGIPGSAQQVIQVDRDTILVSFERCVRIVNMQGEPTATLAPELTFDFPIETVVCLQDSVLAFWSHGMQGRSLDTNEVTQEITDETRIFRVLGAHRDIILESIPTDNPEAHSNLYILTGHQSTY
Compound,test,conditions,quantity,result
Cn1cncc1[C@@](O)(COc1ccc(C#N)cc1-c1ccc(OC(F)(F)F)cc1)c1ccc(C#N)cc1,"cell-free assay, competition with immobilised ligand",1 µM,remaining binding,100%
COc1ncccc1-c1cnn2ccc(N3CCN(C(=O)OC(C)C)CC3)nc12,"binding, competition with immobilised ligand",1 µM,remaining binding,65%
COc1cc(Nc2ncc(F)c(Nc3ccc4c(n3)NC(=O)C(C)(C)O4)n2)cc(OC)c1OC,"binding, competition with immobilised ligand",10 µM,inhibition,85%
O=c1[nH]c2ccccc2n1C1CCN(Cc2ccc(-c3[nH]c4cc5ncnc5cc4nc3-c3ccccc3)cc2)CC1,cell-free assay,0.5 µM,remaining signal,105%
Nc1ncc(-c2nc(N3CCOCC3)nc(N3CCOCC3)n2)c(C(F)F)n1,"binding, competition with immobilised ligand",10 µM,remaining binding,78%
Cn1cc(-c2cc(F)cc(N3CCn4c(cc5c4CCCC5)C3=O)c2CO)cc(Nc2ccc(N3CCN(C4COC4)CC3)cn2)c1=O,"enzyme activity, inhibitor",0.1 µM,inhibition,2%
Cc1nn(C)cc1-c1nc2c(N3CCN(Cc4ccc(Cl)cc4)CC3)c(Cl)cnc2[nH]1,"binding, competition with immobilised ligand",1 µM,remaining binding,85%
CC(C)(C)c1cc(C=C(C#N)C#N)cc(Br)c1O,"enzyme activity, inhibitor",0.5 µM,remaining activity,113%
N#CC1(c2ccccn2)CCN(Cc2cc(C(=O)O)c(=O)n3ccccc23)CC1,"cell-free assay, competition with immobilised ligand",1 µM,remaining binding,81%
